The source made the active and inactive calls. The calls are words filed in the database; no cut-off is given here.
Key:
[1] = molecular target: T1, Protein cereblon/Tyrosine-protein kinase BTK (Homo sapiens, UniProt Q06187+Q96SW2); assay: PROTAC activity at BTK/CRBN protein protein interaction in human JeKo-1 cell assessed as degradation of BTK incubated for 17 hrs measured by Western blot analysis; assay type: cell-based
In short: (§1)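 Ramos or JeKo-1 cells (2 × 10^6 per well) were exposed for 17 h to 3000–0.15 nM PROTAC in 3-fold steps. Cells were lysed and analysed by western blot, with BTK normalised to β-actin. DC50 and Dmax come from the dose-response; DC50 is the mean ± SD of two independent experiments.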
Target sequence in this assay (Q06187 whole entry): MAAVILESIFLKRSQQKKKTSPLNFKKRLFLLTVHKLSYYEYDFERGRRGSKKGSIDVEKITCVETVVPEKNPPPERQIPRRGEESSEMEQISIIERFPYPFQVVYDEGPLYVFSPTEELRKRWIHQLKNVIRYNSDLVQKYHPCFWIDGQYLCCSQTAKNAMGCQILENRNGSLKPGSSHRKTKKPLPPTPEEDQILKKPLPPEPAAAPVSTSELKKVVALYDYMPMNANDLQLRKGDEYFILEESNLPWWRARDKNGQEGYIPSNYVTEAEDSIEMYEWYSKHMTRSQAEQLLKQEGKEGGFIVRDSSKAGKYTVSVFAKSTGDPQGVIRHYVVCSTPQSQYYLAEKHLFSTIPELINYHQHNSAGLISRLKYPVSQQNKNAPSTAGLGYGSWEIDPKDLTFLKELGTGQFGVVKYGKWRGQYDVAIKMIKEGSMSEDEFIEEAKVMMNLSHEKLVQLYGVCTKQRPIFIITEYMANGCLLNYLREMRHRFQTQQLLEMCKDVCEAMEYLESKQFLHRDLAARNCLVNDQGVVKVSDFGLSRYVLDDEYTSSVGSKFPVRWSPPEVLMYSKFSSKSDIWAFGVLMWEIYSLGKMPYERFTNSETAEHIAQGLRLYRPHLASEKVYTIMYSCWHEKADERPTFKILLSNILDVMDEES
Target sequence in this assay (Q96SW2 whole entry): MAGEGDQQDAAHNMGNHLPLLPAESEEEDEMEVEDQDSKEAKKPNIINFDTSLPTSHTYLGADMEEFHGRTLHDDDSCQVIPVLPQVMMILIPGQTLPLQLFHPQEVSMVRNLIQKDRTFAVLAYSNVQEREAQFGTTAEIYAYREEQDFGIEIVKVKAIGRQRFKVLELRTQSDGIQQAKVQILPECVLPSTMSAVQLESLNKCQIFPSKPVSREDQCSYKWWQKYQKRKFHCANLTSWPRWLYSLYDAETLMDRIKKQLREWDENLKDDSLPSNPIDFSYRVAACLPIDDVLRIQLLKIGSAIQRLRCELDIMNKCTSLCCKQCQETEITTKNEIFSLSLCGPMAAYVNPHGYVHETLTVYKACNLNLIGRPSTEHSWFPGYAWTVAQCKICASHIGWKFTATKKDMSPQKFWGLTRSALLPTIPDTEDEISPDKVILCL

[2] = molecular target: T1, Protein cereblon/Tyrosine-protein kinase BTK; assay: PROTAC activity at BTK/CRBN protein protein interaction in human Ramos cell assessed as degradation of BTK incubated for 17 hrs measured by Western blot analysis relative to control; assay type: cell-based; in short: as §1
Target sequence in this assay (Q06187 2-659 limits assumed): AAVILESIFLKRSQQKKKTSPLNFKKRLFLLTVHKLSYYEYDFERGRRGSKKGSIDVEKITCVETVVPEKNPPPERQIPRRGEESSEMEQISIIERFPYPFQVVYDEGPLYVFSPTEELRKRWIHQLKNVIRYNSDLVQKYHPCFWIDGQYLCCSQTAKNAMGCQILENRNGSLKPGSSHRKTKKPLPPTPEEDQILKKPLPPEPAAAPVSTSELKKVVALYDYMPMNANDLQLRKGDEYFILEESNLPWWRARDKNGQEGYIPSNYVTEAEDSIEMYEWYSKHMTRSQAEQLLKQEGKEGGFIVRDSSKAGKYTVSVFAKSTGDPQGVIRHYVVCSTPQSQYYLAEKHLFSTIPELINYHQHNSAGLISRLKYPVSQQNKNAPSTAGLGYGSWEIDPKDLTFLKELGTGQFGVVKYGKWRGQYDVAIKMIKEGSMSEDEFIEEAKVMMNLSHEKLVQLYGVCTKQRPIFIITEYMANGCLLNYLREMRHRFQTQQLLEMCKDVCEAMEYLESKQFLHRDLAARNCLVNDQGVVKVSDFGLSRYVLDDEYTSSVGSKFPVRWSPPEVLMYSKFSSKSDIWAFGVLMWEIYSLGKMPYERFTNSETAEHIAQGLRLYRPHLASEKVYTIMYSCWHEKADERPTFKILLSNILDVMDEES
Target sequence in this assay (Q96SW2 whole entry partner): as the sequence (Q96SW2 whole entry) above

[3] = molecular target: T1, Protein cereblon/Tyrosine-protein kinase BTK; assay: PROTAC activity at BTK/CRBN protein protein interaction in human JeKo-1 cell assessed as degradation of BTK incubated for 17 hrs measured by Western blot analysis relative to control; assay type: cell-based; in short: as §1
Target sequence in this assay (Q06187 2-659 limits assumed): as the sequence (Q06187 2-659 limits assumed) above
Target sequence in this assay (Q96SW2 whole entry partner): as the sequence (Q96SW2 whole entry) above

[4] = molecular target: T1, Protein cereblon/Tyrosine-protein kinase BTK; assay: PROTAC activity at BTK/CRBN protein protein interaction in human Ramos cell assessed as degradation of BTK incubated for 17 hrs measured by Western blot analysis; assay type: cell-based; in short: as §1
Target sequence in this assay (Q06187 whole entry): as the sequence (Q06187 whole entry) above
Target sequence in this assay (Q96SW2 whole entry): as the sequence (Q96SW2 whole entry) above

TMD8 = assay: Induction of apoptosis in human TMD8 cells measured after 48 hrs by Annexin-V/propidium iodide staining based flow cytometric analysis; assay type: functional, cell-based; conditions: dose 0.15-3000 nM
In short: (§2)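 Cells plated at 2 × 10^6 per well and treated 48 h at 3,000–0.15 nM (3-fold dilutions) or 1% DMSO. Harvested, washed in cold PBS, stained with Annexin V Alexa Fluor 488/propidium iodide, analysed by flow cytometry for % live, apoptotic and necrotic cells. Mean of two independent experiments.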

[5] = Cytotoxicity against human MINO cells incubated for 48 hrs by celltitre glo 2.0 assay; assay type: functional, cell-based
MINO = assay: Induction of apoptosis in human MINO cells at 0.15 to 3000 nM for 48 hrs by Annexin-V/propidium iodide staining based flow cytometric analysis; assay type: functional, cell-based; conditions: dose 0.15-3000 nM; in short: as §2
Protein cereblon = Protein cereblon (Homo sapiens, UniProt Q96SW2); assay: Inhibition of CRBN in HEK293 cells using NanoGlo substrate incubated for 2 hrs by NanoBRET assay; assay type: cell-based
Chain of Protein cereblon (Q96SW2 whole entry, the tested form may be a part): as the sequence (Q96SW2 whole entry) above

[6] = molecular target: T1, Protein cereblon/Tyrosine-protein kinase BTK; assay: PROTAC activity at Halo-tagged CRBN/NanoLuc fusion tagged BTK transfected in HEK293 cells assessed as degradation of BTK by measuring ternary complex formation using NanoGlo substrate preincubated with proteasome inhibitor MG-132 for 30 mins followed by compound and substrate addition incubated for 2.5 hrs measured by NANOBRET assay relative to 4-((2-((S)-4-(6-((2'-(7,7-Dimethyl-1-oxo-1,3,4,6,7,8-hexahydro-2H-cyclopenta[4,5]pyrrolo[1,2-a]pyrazin-2-yl)-3'-(hydroxymethyl)-1-methyl-6-oxo-1,6-dihydro-[3,4'-bipyridin]-5-yl)amino)pyridin-3-yl)-3-methylpiperazin-1-yl)-2-oxoethyl)amino)-2-(2,6-dioxopiperidin-3-yl)isoindoline-1,3-dione; assay type: cell-based; parameters: scale not given: the % may be the effect or the level left
Target sequence in this assay (Q06187 2-659 limits assumed): as the sequence (Q06187 2-659 limits assumed) above
Target sequence in this assay (Q96SW2 whole entry partner): as the sequence (Q96SW2 whole entry) above

[7] = molecular target: T2, Tyrosine-protein kinase BTK (Homo sapiens, UniProt Q06187); assay: Inhibition of BTK in HEK293 cells using NanoGlo substrate incubated for 2 hrs by NanoBRET assay; assay type: cell-based
T2 sequence (Q06187 whole entry): as the sequence (Q06187 whole entry) above

[8] = molecular target: T2, Tyrosine-protein kinase BTK; assay: Binding affinity to full length BTK (unknown origin) assessed as dissociation constant measured at 37 degree C by TR-FRET assay
[9] = molecular target: T2, Tyrosine-protein kinase BTK; assay: Potency index, ratio of test compound Kd to GDC-0853 Kd for full length BTK (unknown origin)

DC50 [1] | Emax [2] | Emax [3] | DC50 [4] | IC50 (Protein cereblon) | Activity [6] | IC50 [7] | Kd [8] | Ratio [9] | SMILES | Activity (TMD8) | IC50 [5] | Activity (MINO)
6.8 nM | 97.2% | 97.7% | 5.3 nM |  |  |  |  |  | Cn1cc(-c2ccnc(N3CCn4c(cc5c4CC(C)(C)C5)C3=O)c2CO)cc(Nc2ccc(N3CCN(CCCCCCOCCOCC(=O)Nc4cccc5c4C(=O)N(C4CCC(=O)NC4=O)C5=O)CC3)cn2)c1=O (centres undefined) |  |  | 
3.5 nM | 96.9% | 98% | 2 nM |  |  |  |  |  | Cn1cc(-c2ccnc(N3CCn4c(cc5c4CC(C)(C)C5)C3=O)c2CO)cc(Nc2ccc(N3CCN(C(=O)CCCCCCNc4cccc5c4C(=O)N(C4CCC(=O)NC4=O)C5=O)CC3)cn2)c1=O (centres undefined) |  |  | 
0.8 nM | 97.3% | 97.6% | 0.9 nM |  |  |  |  |  | C[C@H]1CN(C(=O)CNc2ccc3c(c2)C(=O)N(C2CCC(=O)NC2=O)C3=O)CCN1c1ccc(Nc2cc(-c3ccnc(N4CCn5c(cc6c5CC(C)(C)C6)C4=O)c3CO)cn(C)c2=O)nc1 (some centres undefined) |  |  | 
 |  |  |  |  |  |  |  |  | C[C@H]1CN(C2COC2)CCN1c1ccc(Nc2cc(-c3ccnc(N4CCn5c(cc6c5CC(C)(C)C6)C4=O)c3CO)cn(C)c2=O)nc1 [FENEBRUTINIB] | Dose-Dependent Effect | 7.8 nM | inactive
348 nM | 89% | 89.8% | 113 nM | 5000 nM | 75% | 3200 nM | 107 nM | 300 | C[C@H]1CN(C(=O)CCCCCCCCCCCNc2cccc3c2C(=O)N(C2CCC(=O)NC2=O)C3=O)CCN1c1ccc(Nc2cc(-c3ccnc(N4CCn5c(cc6c5CC(C)(C)C6)C4=O)c3CO)cn(C)c2=O)nc1 (some centres undefined) |  |  | 
4.6 nM | 89.8% | 89.2% | 3.6 nM |  |  |  |  |  | C[C@H]1CN(C(=O)CNc2cccc3c2CN(C2CCC(=O)NC2=O)C3=O)CCN1c1ccc(Nc2cc(-c3ccnc(N4CCn5c(cc6c5CC(C)(C)C6)C4=O)c3CO)cn(C)c2=O)nc1 (some centres undefined) |  |  | 
 | 97.1% | 97.7% | 6.6 nM |  |  |  |  |  | C[C@H]1CN(C(=O)CCCCCCOCCOCC(=O)Nc2cccc3c2C(=O)N(C2CCC(=O)NC2=O)C3=O)CCN1c1ccc(Nc2cc(-c3ccnc(N4CCn5c(cc6c5CC(C)(C)C6)C4=O)c3CO)cn(C)c2=O)nc1 (some centres undefined) |  |  | 
7.2 nM | 98.3% | 98.8% | 4 nM |  |  |  |  |  | Cn1cc(-c2ccnc(N3CCn4c(cc5c4CC(C)(C)C5)C3=O)c2CO)cc(Nc2ccc(N3CCN(C(=O)CCCCCCOCCOCC(=O)Nc4cccc5c4C(=O)N(C4CCC(=O)NC4=O)C5=O)CC3)cn2)c1=O (centres undefined) |  |  | 
4.1 nM | 96.1% | 95.1% | 1.3 nM |  |  |  |  |  | C[C@H]1CN(C(=O)CCOCCOCCNc2cccc3c2C(=O)N(C2CCC(=O)NC2=O)C3=O)CCN1c1ccc(Nc2cc(-c3ccnc(N4CCn5c(cc6c5CC(C)(C)C6)C4=O)c3CO)cn(C)c2=O)nc1 (some centres undefined) |  |  | 
